Results on 39 compounds are retold here after ChEMBL document CHEMBL4431325, “Design and Synthesis of Orally Bioavailable 4-Methyl Heteroaryldihydropyrimidine Based Hepatitis B Virus (HBV) Capsid Inhibitors” (J Med Chem, 2016).

The structures appear in SMILES notation.

The nature of series [1]: Intrinsic clearance in mouse liver microsomes at 1 uM preincubated for 10 mins followed by NADPH addition measured up to 30 mins by LC-MS/MS analysis. In kind it is ADME, Microsome. To be noted: read-out: CLH. On the technique in general: Microsomes from liver hold many membrane-bound enzymes, among them those of drug oxidation.
Series [2] in a line: Intrinsic clearance in human liver microsomes at 1 uM preincubated for 10 mins followed by NADPH addition measured up to 30 mins by LC-MS/MS analysis. The class given is ADME, Microsome. To be noted: read-out: CLH.
The nature of series [3]: Oral bioavailability in CD-1 mouse plasma administered as single dose by LC-MS/MS analysis. The class given is ADME, organism-based. In outline: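 CD-1 mice (18-25 g) were used, with three mice per time point. The i.v. dose (5 mg/kg) was given in 6% Solutol/ethanol (1:1) plus 94% saline, and the oral dose (50 mg/kg) in 1% RC591. Blood was sampled at nine (i.v.) or eight (p.o.) time points into heparin. Plasma was analysed by LC-MS/MS, and parameters including F were derived noncompartmentally.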

A short description of series [4]: AUC (0 to t) in CD-1 mouse plasma at 5 mg/kg, iv administered as single dose by LC-MS/MS analysis. The note with it: in vivo. In kind it is ADME, organism-based.
Series [5] in a line: AUC (0 to t) in CD-1 mouse liver at 50 mg/kg, po administered as single dose by LC-MS/MS analysis. In kind it is ADME, organism-based. To be noted: in vivo.
Series [6] in a line: Cmax in CD-1 mouse liver at 50 mg/kg, po administered as single dose by LC-MS/MS analysis. The class given is ADME, organism-based. Also on record: dose 50 mg/kg, route oral.
Series [7] in a line: Drug uptake in CD-1 mouse lung at 5 mg/kg, iv or 50 mg/kg, po administered as single dose by LC-MS/MS analysis. To be noted: in vivo. In kind it is ADME, organism-based.
A short description of series [8]: Cmax in CD-1 mouse plasma at 5 mg/kg, iv administered as single dose by LC-MS/MS analysis. The class given is ADME, organism-based. On the set-up: dose 5 mg/kg, route intravenous.
The nature of series [9]: Half life in CD-1 mouse plasma at 50 mg/kg, po administered as single dose by LC-MS/MS analysis. In kind it is ADME, organism-based.
A short description of the next series: in vivo. To be noted: CD-1, mouse, other tissue, po, 50 mg/kg.
A short description of series [10]: Oral bioavailability in CD-1 mouse plasma at 50 mg/kg administered as single dose by LC-MS/MS analysis. The class given is ADME, organism-based.
The nature of series [11]: Drug uptake in CD-1 mouse brain at 5 mg/kg, iv or 50 mg/kg, po administered as single dose by LC-MS/MS analysis. The note with it: in vivo. The class given is ADME, organism-based.
The nature of series [12]: Cmax in CD-1 mouse plasma at 50 mg/kg, po administered as single dose by LC-MS/MS analysis. In kind it is ADME, organism-based. Also on record: dose 50 mg/kg, route oral.
A short description of series [13]: Volume of distribution at steady state in CD-1 mouse plasma at 5 mg/kg, iv administered as single dose by LC-MS/MS analysis. The class given is ADME, organism-based. The note with it: read-out: Vdss.
Series [14] can be described thus: AUC (0 to t) in CD-1 mouse plasma at 50 mg/kg, po administered as single dose by LC-MS/MS analysis. To be noted: in vivo. In kind it is ADME, organism-based.
Series [15] in a line: Clearance in CD-1 mouse plasma at 5 mg/kg, iv administered as single dose by LC-MS/MS analysis. The class given is ADME, organism-based.
Series [16] can be described thus: Drug uptake in CD-1 mouse heart at 5 mg/kg, iv or 50 mg/kg, po administered as single dose by LC-MS/MS analysis. In kind it is ADME, organism-based. To be noted: in vivo.
Series [17] in a line: Half life in CD-1 mouse plasma at 5 mg/kg, iv administered as single dose by LC-MS/MS analysis. The class given is ADME, organism-based.
A short description of series [18]: Stability in CD-1 mouse liver by LC-MS/MS analysis. The class given is ADME, tissue-based.
Series [19] in a line: Drug metabolism in mouse liver microsomes assessed as aromatization of dihydropyrimidine core at 1 uM preincubated for 10 mins followed by NADPH addition measured up to 30 mins by LC-MS/MS analysis. In kind it is ADME, Microsome. The note with it: 0.5 h.
A short description of series [20]: Drug metabolism in human liver microsomes assessed as aromatization of dihydropyrimidine core at 1 uM preincubated for 10 mins followed by NADPH addition measured up to 30 mins by LC-MS/MS analysis. In kind it is ADME, Microsome. The note with it: 0.5 h.

For the compound `CC(C)OC(=O)C1=C(CN2CCOCC2)NC(c2nccs2)=NC1(C)c1ccc(F)cc1` (stereo unspecified), the CLint scaled at 1 µM in series [1] was found to be 88 mL/min/kg.
With `COC(=O)C1=C(CN2CC(F)(F)C[C@H]2C(=O)OC)NC(c2nccs2)=N[C@@]1(C)c1ccc(F)cc1`, the CLint scaled at 1 µM amounted to 23 mL/min/kg in series [2] and 90 mL/min/kg in series [1].
On to `CC1(c2ccc(F)cc2)N=C(c2nccs2)NC(CN2CCOCC2)=C1C(N)=O` (stereo unspecified), for which the CLint scaled at 1 µM in series [1] is 59 mL/min/kg.
Still for that read-out and setting: to `COC(=O)C1=C(CN2CCCCC2)NC(c2nccs2)=NC1(C)c1ccc(F)cc1` (stereo unspecified) belongs 88 mL/min/kg.
The same measure, in the same setting: the result for `CC1(c2ccc(F)cc2)N=C(c2nccs2)NC(CN2CCOCC2)=C1C#N` (stereo unspecified) reads 79 mL/min/kg.
Still for that read-out and setting: to `COC(=O)C1=C(CN2CCCC(F)(F)C2)NC(c2nccs2)=NC1(C)c1ccc(F)cc1` (stereo unspecified) belongs 89 mL/min/kg; to `COC(=O)C1=C(CN2CCOCC2)NC(c2nccs2)=N[C@@]1(C)c1ccc(F)c(F)c1`, 89 mL/min/kg; to `COC(=O)C1=C(COC(C(=O)O)C(F)(F)F)NC(c2nccs2)=NC1(C)c1ccc(F)cc1` (stereo unspecified), 24 mL/min/kg.
For `COC(=O)C1=C(CN2CCC(O)CC2)NC(c2nccs2)=NC1(C)c1ccc(F)cc1` (stereo unspecified), the CLint scaled at 1 µM in series [1] amounted to 81 mL/min/kg.
On the same count and under the same terms, the result for `COC(=O)C1=C(C)NC(c2nccs2)=NC1(C)c1ccc(C#N)cc1` (stereo unspecified) reads 75 mL/min/kg; that for `COC(=O)C1=C(C)NC(c2nccs2)=NC1(C)c1ccc(S(C)(=O)=O)cc1` (stereo unspecified), 57 mL/min/kg.
Take `COC(=O)C1=C(CN2CCOC[C@H]2C(=O)O)NC(c2nccs2)=N[C@@]1(C)c1ccc(F)cc1`: the CLint scaled at 1 µM in [2] worked out at 4.1 mL/min/kg; in series [1] it was 80 mL/min/kg.
For the compound `COC(=O)C1=C(C)NC(c2nccs2)=NC1(C)c1ccc(Cl)cc1` (stereo unspecified), the CLint scaled at 1 µM in series [1] was 85 mL/min/kg.
With `CNC(=O)C1=C(CN2CCOCC2)NC(c2nccs2)=NC1(C)c1ccc(F)cc1` (stereo unspecified), the CLint scaled at 1 µM in series [1] was 77 mL/min/kg.
Still for that read-out and setting: to `COC(=O)C1=C(CN2CCCS2(=O)=O)NC(c2nccs2)=NC1(C)c1ccc(F)cc1` (stereo unspecified) belongs 79 mL/min/kg; to `COC(=O)C1=C(COCC(F)(F)F)NC(c2nccs2)=NC1(C)c1ccc(F)cc1` (stereo unspecified), 81 mL/min/kg.
As usually defined, the bioavailability is the share of a dose that reaches the circulation, judged against a reference dose that is usually intravenous. A lower bioavailability goes with little systemic uptake. `COC(=O)C1=C(CN2CCOCC2)NC(c2nccs2)=N[C@@]1(C)c1ccc(F)cc1`: the bioavailability in [3] was found to be 1.5%. Further, the CLint scaled at 1 µM in [1] was determined as 81 mL/min/kg.
Turning to `COC(=O)C1=C(CN2CC(OC)C2)NC(c2nccs2)=NC1(C)c1ccc(F)cc1` (stereo unspecified), the CLint scaled at 1 µM in [1] came to 88 mL/min/kg.
On the same count and under the same terms, to `COC(=O)C1=C(CN2CCC[C@@H]2C(=O)O)NC(c2nccs2)=N[C@@]1(C)c1ccc(F)cc1` belongs 60 mL/min/kg.
On the same count and under the same terms, the result for `COC(=O)C1=C(C)NC(c2nccs2)=NC1(C)c1ccc(F)c(F)c1` (stereo unspecified) reads 83 mL/min/kg; that for `CC1(c2ccc(F)cc2)N=C(c2nccs2)NC(CN2CCOCC2)=C1c1ncco1` (stereo unspecified), 89 mL/min/kg; that for `COC(=O)C1=C(CN2CCOCC2(C)C)NC(c2nccs2)=NC1(C)c1ccc(F)cc1` (stereo unspecified), 88 mL/min/kg.
On the same count and under the same terms, the result for `COC(=O)C1=C(CN2CCS(=O)(=O)CC2)NC(c2nccs2)=NC1(C)c1ccc(F)cc1` (stereo unspecified) reads 66 mL/min/kg; that for `CC1(c2ccc(F)cc2)N=C(c2nccs2)NC(CN2CCOCC2)=C1C(=O)O` (stereo unspecified), 6 mL/min/kg; that for `COC(=O)C1=C(CN2CCNCC2)NC(c2nccs2)=NC1(C)c1ccc(F)cc1` (stereo unspecified), 39 mL/min/kg.
By Cmax is commonly meant the highest concentration seen after dosing. A word on the half-life: it is how long it takes for the measured level to halve. Lower therefore signals rapid decline. Usually clearance stands for the rate of elimination divided by the concentration. Turning to `COC(=O)C1=C(CN2CC(F)(F)C[C@H]2C(=O)O)NC(c2nccs2)=N[C@@]1(C)c1ccc(F)cc1`, the results for the AUCt in [4], in series [5] and in [14] were 1500 µg/L/h, 107000 µg/L/h and 5420 µg/L/h, respectively. The Cmax in [6] stood at 41200 ng/mL; in [8], 12400 ng/mL; in series [12] it was 2470 ng/mL. For the same compound, the Drug uptake result in [7], in series [11] and in series [16] was “Not Active” throughout. In addition, the figures for the CLint scaled at 1 µM in series [2] and in [1] were 12 mL/min/kg and 84 mL/min/kg, respectively. The half-life is 48 min in [9] and 10.8 min in series [17]. Moreover, the Kp in the series “in vivo” came out at 20. For the same compound, the bioavailability in series [10] worked out at 36%. Moreover, in series [13], the Vd amounted to 0.22 L/kg. Also, the clearance in series [15] was 55.3 mL/min/kg.
As to `COC(=O)C1=C(CN2CCNC(=O)C2)NC(c2nccs2)=NC1(C)c1ccc(F)cc1` (stereo unspecified), the CLint scaled at 1 µM in [1] came to 81 mL/min/kg.
Still for that read-out and setting: the result for `COC(=O)C1=C(CN2CCC(F)(F)C2)NC(c2nccs2)=NC1(C)c1ccc(F)cc1` (stereo unspecified) reads 89 mL/min/kg.
Same read-out and setting: the result for `COC(=O)C1=C(CN2CCC(O)C2)NC(c2nccs2)=NC1(C)c1ccc(F)cc1` (stereo unspecified) reads 83 mL/min/kg.
`COC(=O)C1=C(CN(C)C2(C(=O)O)CC2)NC(c2nccs2)=NC1(C)c1ccc(F)cc1` (stereo unspecified): the CLint scaled at 1 µM in series [1] came to 42 mL/min/kg.
In the case of `COC(=O)C1=C(CN2CCC[C@H]2C(=O)O)NC(c2nccs2)=N[C@@]1(C)c1ccc(F)cc1`, the CLint scaled at 1 µM in series [2] is 2.3 mL/min/kg; in series [1], 14 mL/min/kg.
As to `COC(=O)C1=C(Cn2ccnc2)NC(c2nccs2)=NC1(C)c1ccc(F)cc1` (stereo unspecified), the CLint scaled at 1 µM in [1] is 69 mL/min/kg.
The same measure, in the same setting: the result for `COC(=O)C1=C(CN2CCC(F)(F)CC2)NC(c2nccs2)=NC1(C)c1ccc(F)cc1` (stereo unspecified) reads 88 mL/min/kg; that for `COC(=O)C1=C(CN2CCOCC2=O)NC(c2nccs2)=NC1(C)c1ccc(F)cc1` (stereo unspecified), 80 mL/min/kg.
On the same count and under the same terms, the result for `COC(=O)C1=C(CN2CCC(C(F)(F)F)C2)NC(c2nccs2)=NC1(C)c1ccc(F)cc1` (stereo unspecified) reads 88 mL/min/kg; that for `COC(=O)C1=C(CN2CCOC[C@@H]2C(=O)O)NC(c2nccs2)=N[C@@]1(C)c1ccc(F)cc1`, 61 mL/min/kg.
Consider `COC(=O)C1=C(COC2CCOC2)NC(c2nccs2)=NC1(C)c1ccc(F)cc1` (stereo unspecified), for which, in series [1], the CLint scaled at 1 µM is 79 mL/min/kg.
On the same count and under the same terms, the result for `COC(=O)C1=C(CN2CC3CC2CO3)NC(c2nccs2)=NC1(C)c1ccc(F)cc1` (stereo unspecified) reads 84 mL/min/kg.
Take `COC(=O)C1=C(C)NC(c2ncc(F)cc2F)=N[C@H]1c1ccc(F)cc1Cl`: the Stability entry in series [18] is reported as “Unstable”. For the same compound, the Drug metabolism entry in series [19] and in [20] was “Metabolite_Detected” in each case.
